Assay outcomes deposited in PubChem BioAssay by several laboratories.
MEKK2mut PB1 HTS: signal of MEK5 binding to mutant human MEKK2 PB1 domain | bead flow cytometry, Alexa488-MEK5 binding to MEKK2 mutant | 0.35% of 290,000 active | AID 1530 | percent response, % at 10 µM; in the data active = percent response above about 24%, passing the limit was not always enough
MEKK3 PB1 HTS: raises or lowers MEK5 binding to the human MEKK3 PB1 domain; binding response (% of control), % at 10 µM; bead-based flow cytometry, Alexa488-MEK5 binding to MEKK3; actives lie on both sides; 0 = blocked by unlabeled MEK5, 100 = vehicle; Q99759; AID 1529; 1.4% of 290,000 active;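 active = binding response more than 3 SD above or below the average of its plate-row segment, actives on both sides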;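 note: Alexa488 bead fluorescence after subtracting the streptavidin-only scavenger bead signal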
MEKK2wt PB1 HTS: raises or lowers MEK5 binding to wildtype human MEKK2 PB1 domain. Q9Y2U5. bead flow cytometry, Alexa488-MEK5 binding to MEKK2 WT; actives lie on both sides. binding response (% of control), % at 10 µM. 1.1% of 290,000 active. AID 1531; in the data active = binding response below about 67% or above about 130%
DSG3 Ab inh: blocks pemphigus antibody binding to human desmoglein-3; P32926; DSG3-coupled beads, scFv-anti-DSG3-GFP binding, flow cytometry; active compounds read low; binding (percent of control), % at 10 µM; 0.48% of 310,000 active; AID 588358;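 active = binding more than 3 SD below its plate's average and above zero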;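 note: hits lower antibody fragment binding to DSG3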
UBC13 inh: blocks human UBC13 polyubiquitin chain formation. P61088. TR-FRET. inhibition, % at 20 µM. 0.47% of 330,000 active. AID 485273; in the data active = inhibition above about 45%, passing the limit was not always enough
Apaf1 inhib: human Apaf-1 inhibition | O14727 | reconstituted apoptosome caspase-3 activity, DEVD-Rh110 fluorescence | inhibition, % at 20 µM | 0.71% of 330,000 active; active = inhibition of at least 40% at 20 µM
Target sequence (O14727 whole entry, looked up): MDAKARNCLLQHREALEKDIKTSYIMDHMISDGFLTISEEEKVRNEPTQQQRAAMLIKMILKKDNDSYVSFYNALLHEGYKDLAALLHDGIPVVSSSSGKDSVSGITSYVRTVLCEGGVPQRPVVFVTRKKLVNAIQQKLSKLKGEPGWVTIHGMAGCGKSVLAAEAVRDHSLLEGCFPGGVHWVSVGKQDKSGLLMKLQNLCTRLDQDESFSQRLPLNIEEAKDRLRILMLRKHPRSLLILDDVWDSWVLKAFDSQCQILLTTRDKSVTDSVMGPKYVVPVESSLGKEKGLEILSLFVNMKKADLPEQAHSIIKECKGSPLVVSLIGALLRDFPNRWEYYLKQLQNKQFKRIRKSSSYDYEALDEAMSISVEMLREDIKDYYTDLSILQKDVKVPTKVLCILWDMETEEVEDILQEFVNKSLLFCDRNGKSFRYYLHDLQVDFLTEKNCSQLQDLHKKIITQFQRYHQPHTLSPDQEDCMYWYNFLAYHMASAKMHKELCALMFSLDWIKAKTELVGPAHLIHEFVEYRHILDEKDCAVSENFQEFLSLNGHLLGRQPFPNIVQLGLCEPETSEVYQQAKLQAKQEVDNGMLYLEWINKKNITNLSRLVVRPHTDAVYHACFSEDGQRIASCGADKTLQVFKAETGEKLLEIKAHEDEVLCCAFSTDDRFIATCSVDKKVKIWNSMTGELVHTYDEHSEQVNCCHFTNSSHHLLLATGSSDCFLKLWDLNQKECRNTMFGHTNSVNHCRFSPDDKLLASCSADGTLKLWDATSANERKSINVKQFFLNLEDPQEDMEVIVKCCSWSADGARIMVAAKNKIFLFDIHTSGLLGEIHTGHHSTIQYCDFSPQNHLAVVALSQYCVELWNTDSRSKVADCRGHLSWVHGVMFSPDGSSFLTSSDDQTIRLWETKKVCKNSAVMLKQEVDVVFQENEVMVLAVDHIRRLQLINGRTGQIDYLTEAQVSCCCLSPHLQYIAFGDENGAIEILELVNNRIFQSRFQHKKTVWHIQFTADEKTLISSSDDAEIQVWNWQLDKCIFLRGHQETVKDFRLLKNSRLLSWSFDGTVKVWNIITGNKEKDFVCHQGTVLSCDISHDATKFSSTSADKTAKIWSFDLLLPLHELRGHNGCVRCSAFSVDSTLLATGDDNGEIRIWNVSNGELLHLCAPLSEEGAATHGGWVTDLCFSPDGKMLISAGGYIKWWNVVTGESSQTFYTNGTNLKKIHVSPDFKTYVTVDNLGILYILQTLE
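System: Apoptosome proteins | Medium: Hepes pH 7.5 with detergent and BSA | Also added: Cytochrome c trigger plus (Z-DEVD)2-Rh110 caspase-3 substrate | Incubation: 30 min compound preincubation, 50 min activation, room temperature | Detection: Rhodamine 110 fluorescence at Ex 480/Em 540 nm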
Numbers stand for hits; . = inactive; ? = inconclusive; / = no result shown; ! = not active in a repeat; [ ] = remark or other dose. This is a sample that favours compounds with a hit; in the whole collection about 3.2% have one here.

SMILES | MEKK2mut PB1 HTS | MEKK3 PB1 HTS | MEKK2wt PB1 HTS | DSG3 Ab inh | UBC13 inh | Apaf1 inhib
CCOC(=O)C1=C(C)Nc2nc3ccccc3n2C1c1ccc(O)cc1 (stereo not drawn) | . | . | . | . | . | .
COc1ccccc1CN(C)C(=O)CN1C(=O)c2ccccc2C1=O | . | . | . | . | . | .
O=C(CCC(=O)c1ccccc1)Nc1ccccc1 | / | / | / | 79.9 | . | .
CCOC(=O)N/N=C/c1cn(Cc2ccc(Cl)cc2)c2ccccc12 | . | . | . | -27.9 | . | .
CN1CCN(CC(=O)NN(Cc2ccccc2)c2ccccc2)CC1 | . | . | . | 77 | . | .
Cc1[nH][nH]c(=O)c1C(c1cc2c(cc1Br)OCO2)c1c(C)[nH][nH]c1=O | . | . | 23.0 | . | . | .
COC(=O)CCC(=O)Nc1ccc(N=Nc2ccccc2)cc1 | . | . | . | -10.6 | . | .
Cc1ccc(-n2ncc3c(=O)[nH]c(SCC(=O)N4CCN(c5ccccc5)CC4)nc32)cc1 | . | . | . | -32 | . | .
COc1ccc(NCC(=O)N/N=C2\CCc3ccccc32)cc1 | . | . | . | 106 | . | .
Nc1ccc(Oc2ccc3c(c2)C(=O)N(CC2CCCO2)C3=O)cc1 (stereo not drawn) | . | . | . | . | . | .
COc1cccc(N2CCN(c3ncnc4c3[nH]c3ccc(F)cc34)CC2C)c1 (stereo not drawn) | . | . | 164 | . | . | .
Cc1[nH]n(-c2ccccc2)c(=O)c1N=Nc1cccc(C(=O)O)c1 | . | . | . | . | . | .
C=CCn1cc(/C=N/Nc2nc3ccccc3[nH]2)c2ccccc21 | . | . | 232 | . | . | .
CCn1c(=O)c2ccccc2n(Cc2ccccc2C)c1=O | . | . | . | . | . | .
COc1ccc(/C=N/NC(=O)c2ccccc2NC(=O)c2ccco2)c(OC)c1 | . | . | . | / | . | .
CC(OC(=O)Cc1ccc(Cl)cc1)C(=O)NC1CCCCC1C (stereo not drawn) | / | / | / | . | . | .
O=C(Nc1ccc(Cl)cc1)c1cccs1 | . | . | . | . | . | .
O=C(NCc1cccnc1)C1CCN(S(=O)(=O)c2cc([N+](=O)[O-])ccc2Cl)CC1 | / | / | / | . | . | .
COc1ccc(NC(=O)CCn2c(=S)[nH]c3ccccc3c2=O)cc1Cl | / | / | / | 82 | / | /
Cc1ccc(-c2nc(CS(=O)CC(=O)NCc3ccco3)c(C)o2)cc1 (stereo not drawn) | . | . | . | . | . | .
COc1ccccc1C(=O)NNC(=O)c1ccc(Br)cc1 | . | . | . | . | . | .
CCCC(=O)Nc1ccc(Oc2ccc(NC(=O)CCC)cc2)cc1 | . | . | . | 55 | . | .
Cn1c(=O)c(=O)n(C)c2cc(S(=O)(=O)N3CCN(c4cccc(C(F)(F)F)c4)CC3)ccc21 | . | . | . | 71 | . | .
O=C(O)c1ccc(CNC(=O)C2CCN(S(=O)(=O)c3ccc4c(c3)OCCO4)CC2)cc1 | / | / | / | . | / | /
CCN(CC(=O)Nc1ccc(NC(C)=O)cc1)C(=O)CSCc1c(C)noc1C | / | / | / | . | . | .
SMILES | MEKK2mut PB1 HTS | MEKK3 PB1 HTS | MEKK2wt PB1 HTS | DSG3 Ab inh | UBC13 inh | Apaf1 inhib
CCOc1ccccc1N(CC(=O)Nc1ccccc1C(=O)N1CCCC1)S(C)(=O)=O | . | . | . | . | . | .
O=C(Nc1ccccn1)c1cccc(S(=O)(=O)N2CCCC2)c1 | . | 82[inhibitor] | . | / | . | .
CCCn1c(N2CCN(S(=O)(=O)Cc3ccccc3)CC2)nc2ccccc21 | . | . | . | 56 | . | .
CC1(C)CC(=O)C2=C(C1)N(Cc1ccco1)C(=O)C2(NC(=O)c1cccnc1)C(F)(F)F (stereo not drawn) | . | 56.0[inhibitor] | . | . | . | .
Cc1ccc(-c2cc(C(=O)NCCCN3CCCC3)c3ccccc3n2)cc1C | . | . | 141 | . | . | .
CCc1cc2cc(C)c(C)cc2nc1SCC(=O)Nc1cc(C)on1 | . | . | . | 60 | . | .
CCCC(=O)Nc1ccc(OCC(=O)OC)cc1 | . | . | . | . | . | .
COc1ccc(CCNC(=O)c2cc(S(=O)(=O)N3CCOCC3)ccc2F)cc1 | / | / | / | ? | . | .
CC(=O)NS(=O)(=O)c1ccc(N)cc1 | . | . | . | 24.8! | . | .
Cc1cccc(C(C)C)c1NC(=O)COC(=O)CCC(=O)N(CC(C)C)c1c(N)n(CC(C)C)c(=O)[nH]c1=O | / | / | / | . | / | /
